Measured values from ChEMBL document CHEMBL2034814, “Synthesis and evaluation of γ-lactam analogs of PGE₂ as EP4 and EP2/EP4 agonists” (Bioorg Med Chem, 2012).

What was measured:
[1] = target: T1, Prostaglandin E2 receptor EP3 subtype (Mus musculus, UniProt P30557); assay: Displacement of [3H]PGE2 from mouse EP3 receptor expressed in CHO cells after 60 mins by scintillation counting; assay type: cell-based
T1 sequence (P30557 whole entry): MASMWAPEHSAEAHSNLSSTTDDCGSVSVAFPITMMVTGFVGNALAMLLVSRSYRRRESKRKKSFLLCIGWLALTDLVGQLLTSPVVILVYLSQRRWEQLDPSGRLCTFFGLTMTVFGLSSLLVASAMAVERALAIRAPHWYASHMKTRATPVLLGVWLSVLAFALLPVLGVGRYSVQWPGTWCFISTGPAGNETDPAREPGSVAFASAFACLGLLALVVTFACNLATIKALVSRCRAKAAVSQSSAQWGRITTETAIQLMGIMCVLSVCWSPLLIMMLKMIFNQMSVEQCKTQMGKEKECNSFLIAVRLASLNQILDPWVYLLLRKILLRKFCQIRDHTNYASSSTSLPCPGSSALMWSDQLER

Rattus norvegicus [2] = assay: Induction of bone fracture healing in CrJ:CD(SD)IGS rat assessed as breaking strength of fractured fibulae at 30 ug/kg administered tropically as PLGA microsphere formulation measured after 17 days relative to control; assay type: functional
Outline: (§1)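 Male Sprague–Dawley rats, 8 weeks old. Under sodium pentobarbital (30–50 mg/kg) the left fibula midshaft was exposed and cut. Compound in PLGA microspheres injected topically at the fracture. At 17 days fibulae removed for three-point destructive bending; breaking strength expressed as % of the mean of nonfractured fibulae from intact rats, with vehicle-treated fractured controls.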

[3] = target: T2, Prostaglandin E2 receptor EP1 subtype (Mus musculus, UniProt P35375); assay: Displacement of [3H]PGE2 from mouse EP1 receptor expressed in CHO cells after 20 mins by scintillation counting; assay type: cell-based
T2 sequence (P35375 whole entry): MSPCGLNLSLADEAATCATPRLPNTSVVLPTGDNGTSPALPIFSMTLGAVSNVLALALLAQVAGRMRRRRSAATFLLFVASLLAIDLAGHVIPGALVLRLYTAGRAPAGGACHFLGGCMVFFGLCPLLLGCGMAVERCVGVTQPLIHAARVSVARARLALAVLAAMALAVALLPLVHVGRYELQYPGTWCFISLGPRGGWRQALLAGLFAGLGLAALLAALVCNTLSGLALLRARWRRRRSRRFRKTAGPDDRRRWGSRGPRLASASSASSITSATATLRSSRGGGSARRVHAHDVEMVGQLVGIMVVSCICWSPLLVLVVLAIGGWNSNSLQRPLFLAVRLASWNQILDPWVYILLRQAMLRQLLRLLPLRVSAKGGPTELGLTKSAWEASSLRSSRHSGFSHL

[4] = Drug release from PLGA microsphere assessed as compound remaining in microsphere at 100 ug/ml after 7 days in presence of 5% methanol; assay type: physicochemical; settings: 168 h
[5] = Drug release from PLGA microsphere assessed as compound remaining in microsphere at 100 ug/ml after 28 days in presence of 5% methanol; assay type: physicochemical; settings: 672 h
[6] = target: Prostaglandin E2 receptor EP4 subtype (Rattus norvegicus, UniProt P43114); assay: Agonist activity at rat EP4 receptor expressed in CHO cells assessed as cAMP production after 10 mins by radioimmunoassay; assay type: functional, cell-based
[7] = target: Prostaglandin E2 receptor EP2 subtype (Rattus norvegicus, UniProt Q62928); assay: Agonist activity at rat EP2 receptor expressed in CHO cells assessed as cAMP production after 10 mins by radioimmunoassay; assay type: functional, cell-based
Outline: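 CHO cells expressing rat EP2 receptor, seeded 1 × 10^5 cells/well and grown 2 days; washed, incubated 10 min at 37 °C in MEM with 2 µM diclofenac, then preincubated 10 min in assay medium with 1% BSA. Compound added, 10 min at 37 °C, stopped with ice-cold 10% trichloroacetic acid; cAMP measured by radioimmunoassay.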

[8] = Drug release from PLGA microsphere assessed as compound remaining in microsphere at 100 ug/ml after 21 days in presence of 5% methanol; assay type: physicochemical; settings: 504 h
Rattus norvegicus [9] = assay: Induction of bone fracture healing in CrJ:CD(SD)IGS rat assessed as breaking strength of fractured fibulae at 10 ug/kg administered tropically as PLGA microsphere formulation measured after 17 days relative to control; assay type: functional; outline: as §1
Rattus norvegicus [10] = assay: Induction of bone fracture healing in CrJ:CD(SD)IGS rat assessed as breaking strength of fractured fibulae at 3 ug/kg administered tropically as PLGA microsphere formulation measured after 17 days relative to control; assay type: functional; outline: as §1
[11] = target: Prostaglandin E2 receptor EP2 subtype (Mus musculus, UniProt Q62053); assay: Displacement of [3H]PGE2 from mouse EP2 receptor expressed in CHO cells after 60 mins by scintillation counting; assay type: cell-based
Rattus norvegicus [12] = assay: Induction of bone fracture healing in CrJ:CD(SD)IGS rat assessed as breaking strength of fractured fibulae administered tropically as PLGA microsphere formulation measured after 17 days relative to control; assay type: functional, organism-based; outline: as §1
[13] = Drug release from PLGA microsphere assessed as compound remaining in microsphere at 100 ug/ml after 14 days in presence of 5% methanol; assay type: physicochemical; settings: 336 h
Rattus norvegicus [14] = assay: Induction of bone fracture healing in CrJ:CD(SD)IGS rat assessed as breaking strength of fractured fibulae at 300 ug/kg administered tropically as PLGA microsphere formulation measured after 17 days relative to control; assay type: functional; outline: as §1
Rattus norvegicus [15] = assay: Induction of bone fracture healing in CrJ:CD(SD)IGS rat assessed as breaking strength of fractured fibulae at 100 ug/kg administered tropically as PLGA microsphere formulation measured after 17 days relative to control; assay type: functional; outline: as §1
[16] = target: Prostaglandin E2 receptor EP4 subtype (Mus musculus, UniProt P32240); assay: Displacement of [3H]PGE2 from mouse EP4 receptor expressed in CHO cells after 60 mins by scintillation counting; assay type: cell-based
[17] = Drug release from PLGA microsphere assessed as compound remaining in microsphere at 100 ug/ml after 7 days; assay type: physicochemical; settings: 168 h
Rattus norvegicus [18] = assay: Toxicity in CrJ:CD(SD)IGS rat assessed as change in heart rate at 1000 ug/kg, administered tropically as PLGA microsphere formulation; assay type: organism-based; settings: in vivo, topical_or_ocular, 1 mg/kg
Outline: (§2)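 Male Sprague–Dawley rats, 7–9 weeks old, anesthetized with urethane (1.5 g/kg, sc); compound given as PLGA microsphere formulation, with heart rate and mean blood pressure monitored.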

[19] = Drug release from PLGA microsphere assessed as compound remaining in microsphere at 100 ug/ml after 14 days; assay type: physicochemical; settings: 336 h
Rattus norvegicus [20] = assay: Toxicity in CrJ:CD(SD)IGS rat assessed as change in mean blood pressure at 300 ug/kg administered tropically as PLGA microsphere formulation; assay type: organism-based; settings: in vivo, topical_or_ocular, 0.3 mg/kg; outline: as §2
Rattus norvegicus [21] = assay: Toxicity in CrJ:CD(SD)IGS rat assessed as change in heart rate at 3000 ug/kg, administered tropically as PLGA microsphere formulation; assay type: organism-based; settings: in vivo, topical_or_ocular, 3 mg/kg; outline: as §2
Rattus norvegicus [22] = assay: Toxicity in CrJ:CD(SD)IGS rat assessed as change in mean blood pressure at 3000 ug/kg administered tropically as PLGA microsphere formulation; assay type: organism-based; settings: in vivo, topical_or_ocular, 3 mg/kg; outline: as §2
Rattus norvegicus [23] = assay: Toxicity in CrJ:CD(SD)IGS rat assessed as change in mean blood pressure at 1000 ug/kg administered tropically as PLGA microsphere formulation; assay type: organism-based; settings: in vivo, topical_or_ocular, 1 mg/kg; outline: as §2
[24] = Drug release from PLGA microsphere assessed as compound remaining in microsphere at 100 ug/ml after 21 days; assay type: physicochemical; settings: 504 h
Rattus norvegicus [25] = assay: Toxicity in CrJ:CD(SD)IGS rat assessed as change in heart rate at 300 ug/kg, administered tropically as PLGA microsphere formulation; assay type: organism-based; settings: in vivo, topical_or_ocular, 0.3 mg/kg; outline: as §2
[26] = Drug release from PLGA microsphere assessed as compound remaining in microsphere at 100 ug/ml after 28 days; assay type: physicochemical; settings: 672 h

Sequence of Prostaglandin E2 receptor EP4 subtype (Rattus norvegicus, UniProt P43114) (P43114 whole entry): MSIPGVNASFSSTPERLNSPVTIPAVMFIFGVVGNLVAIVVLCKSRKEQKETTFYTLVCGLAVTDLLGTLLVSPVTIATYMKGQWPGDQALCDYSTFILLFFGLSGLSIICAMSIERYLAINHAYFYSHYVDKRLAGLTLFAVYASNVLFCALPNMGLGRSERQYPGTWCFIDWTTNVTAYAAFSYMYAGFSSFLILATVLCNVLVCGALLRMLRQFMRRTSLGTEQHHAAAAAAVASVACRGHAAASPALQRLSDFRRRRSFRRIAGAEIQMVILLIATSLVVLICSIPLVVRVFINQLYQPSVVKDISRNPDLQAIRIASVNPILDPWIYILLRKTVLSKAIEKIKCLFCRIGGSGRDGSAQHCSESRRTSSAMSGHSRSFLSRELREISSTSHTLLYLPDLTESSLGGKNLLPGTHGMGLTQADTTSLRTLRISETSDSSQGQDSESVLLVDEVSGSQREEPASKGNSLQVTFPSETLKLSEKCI
Sequence of Prostaglandin E2 receptor EP2 subtype (Mus musculus, UniProt Q62053) (Q62053 whole entry): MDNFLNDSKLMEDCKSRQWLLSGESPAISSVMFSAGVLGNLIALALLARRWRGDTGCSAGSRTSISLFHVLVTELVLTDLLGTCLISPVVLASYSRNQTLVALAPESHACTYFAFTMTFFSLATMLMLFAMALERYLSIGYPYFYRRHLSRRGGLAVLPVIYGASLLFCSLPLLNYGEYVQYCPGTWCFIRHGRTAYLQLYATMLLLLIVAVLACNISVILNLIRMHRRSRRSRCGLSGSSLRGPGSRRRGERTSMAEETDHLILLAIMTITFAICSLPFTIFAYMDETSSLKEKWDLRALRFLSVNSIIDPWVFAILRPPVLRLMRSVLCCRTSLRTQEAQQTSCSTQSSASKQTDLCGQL
Sequence of Prostaglandin E2 receptor EP4 subtype (Mus musculus, UniProt P32240) (P32240 whole entry): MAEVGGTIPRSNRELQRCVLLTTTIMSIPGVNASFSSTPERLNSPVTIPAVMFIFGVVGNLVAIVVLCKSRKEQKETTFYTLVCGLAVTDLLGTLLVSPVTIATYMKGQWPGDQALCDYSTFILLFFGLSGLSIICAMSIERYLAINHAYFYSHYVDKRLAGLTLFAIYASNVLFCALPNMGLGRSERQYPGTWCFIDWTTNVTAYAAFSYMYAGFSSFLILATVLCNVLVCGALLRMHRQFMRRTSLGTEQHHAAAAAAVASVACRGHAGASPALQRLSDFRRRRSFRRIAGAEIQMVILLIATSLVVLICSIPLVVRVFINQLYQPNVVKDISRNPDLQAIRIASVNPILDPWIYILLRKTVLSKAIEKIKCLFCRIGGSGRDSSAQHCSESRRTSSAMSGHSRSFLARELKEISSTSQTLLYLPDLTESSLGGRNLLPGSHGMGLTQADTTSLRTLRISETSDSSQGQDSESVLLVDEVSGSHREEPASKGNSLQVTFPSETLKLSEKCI
Sequence of Prostaglandin E2 receptor EP2 subtype (Rattus norvegicus, UniProt Q62928) (Q62928 whole entry): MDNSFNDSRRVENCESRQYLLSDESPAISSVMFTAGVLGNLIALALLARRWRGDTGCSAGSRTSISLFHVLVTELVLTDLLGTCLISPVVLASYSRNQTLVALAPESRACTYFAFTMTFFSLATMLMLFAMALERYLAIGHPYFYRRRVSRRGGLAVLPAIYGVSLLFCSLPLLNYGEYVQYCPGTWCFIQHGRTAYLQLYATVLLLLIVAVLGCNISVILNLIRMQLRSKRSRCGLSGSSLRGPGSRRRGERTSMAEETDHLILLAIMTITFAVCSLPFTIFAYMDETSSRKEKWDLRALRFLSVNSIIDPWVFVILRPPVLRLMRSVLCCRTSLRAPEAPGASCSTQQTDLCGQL

Ki [1] | Ki [3] | EC50 [6] | Ki [11] | Ki [16] | SMILES | Activity (Rattus norvegicus [2]) | Activity (Rattus norvegicus [12]) | Activity (Rattus norvegicus [14]) | Activity (Rattus norvegicus [15]) | further results
> 10000 nM | 1300 nM | 8.8 nM | 21 nM | 0.21 nM | Cc1ccc2oc(-c3cccc(C[C@H](O)/C=C/[C@H]4CCC(=O)N4CCSc4nc(C(=O)O)cs4)c3)nc2c1 | 98.1% | Dose-dependent effect | 144.3% | 136% | Activity [4]: 99.6%; Activity [5]: 79.3%; EC50 [7]: > 10000 nM; Activity [8]: 85.2%; Activity (Rattus norvegicus [9]): 87.7%; Activity (Rattus norvegicus [10]): 77.7%; Activity [13]: 93.1%
> 10000 nM | > 10000 nM | 7 nM | 2000 nM | 0.1 nM | O=C(O)CCCSCCN1C(=O)CC[C@@H]1/C=C/[C@@H](O)Cc1cccc(-c2cc3ccccc3o2)c1 | 95.4% | Dose-dependent effect | 154% | 136.3% | Activity [17]: 94.8%; Activity (Rattus norvegicus [18]): 104.6%; Activity [19]: 91.1%; Activity (Rattus norvegicus [20]): 98.4%; Activity (Rattus norvegicus [21]): 111.4%; Activity (Rattus norvegicus [22]): 97.3%; Activity (Rattus norvegicus [23]): 98.2%; Activity [24]: 83.5%; Activity (Rattus norvegicus [25]): 106.3%; Activity [26]: 46.3%
